Experimental data reported in PMC6018888 (Drug Design, Development and Therapy, 2018).

Tested on: healthy Japanese and non-Asian adult male subjects
Assay: Safety and tolerability assessment
Assay type: in vivo, human
Settings: for incidence of TEAEs: 10 mg dose level
How it was run: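 Adverse events were assessed daily in all dosed subjects, graded by Rheumatology Common Toxicity Criteria v2.0, with relatedness judged by the investigator. Clinical laboratory samples were taken at screening, admission, days 2, 5, 7 and 13, and at follow-up. Supine vital signs and oral temperature were measured at set times. Physical examination and 12-lead ECG were done at screening and follow-up.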

[1] = Japanese subjects, pooled verinurad (n=24)
[2] = Non-Asian subjects, pooled verinurad (n=6)

In the case of `CC(C)(Sc1ccncc1-c1ccc(C#N)c2ccccc12)C(=O)O` [verinurad], the “AE possibly related to study drug, severe severity/life-threatening” value [1] is reported as 0 n (%) [events], the “Any AE, severe severity/life-threatening” value [1] is reported as 0 n (%) [events] and the SAEs [1] is reported as 0 n (%) [events]. The “incidence of TEAEs” value (Japanese subjects) was 2 n, the “AE possibly related to study drug, moderate severity” value [2] was 0 n (%) [events] and the “AE possibly related to study drug, severe severity/life-threatening” value [2] was 0 n (%) [events]. The “Any AE, severe severity/life-threatening” value [2] was 0 n (%) [events], the SAEs [2] was 0 n (%) [events] and the “Subjects withdrawn due to AEs” value [2] was 0 n (%) [events]. For the same compound, the “serum chemistry, hematology, coagulation, urinalysis parameters” value (all subjects) was “No safety concerns were identified”, the “vital signs, 12-lead electrocardiograms, physical examinations” value (all subjects) was “No clinically significant findings” and the “deaths, serious AEs, significant AEs of interest” value (all subjects, during the study) was “No deaths, other serious AEs, or other significant AEs of interest were reported”. For the same compound, the tolerability (healthy male Japanese and non-Asian subjects, single and multiple once-daily doses 2.5 to 15 mg) was “well tolerated”, the “incidence of TEAEs” value (non-Asian subjects) was 2 n and the serum creatinine elevation (one subject, 3 days after a single 2.5 mg dose, resolved by day 14) was 1.5 × baseline. For the same compound, the “TEAE of moderate severity” value (one subject, day 13 following daily dosing with 10 mg, unlikely to be related) was “moderately severe muscle strain”.
